Laboratory results reported in ChEMBL document CHEMBL1156229, “Pharmacophore development and application toward the identification of novel, small-molecule autotaxin inhibitors” (J Med Chem, 2010).

Target: Autotaxin (Homo sapiens, UniProt Q13822)
Experiment: Inhibition of human recombinant C-terminal FLAG-tagged autotaxin expressed in baculovirus-infected Sf9 cells assessed as FS-3 hydrolysis at 10 uM relative to control
Method in brief: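 Single-dose screen: inhibitor 10 μM final, purified recombinant human ATX 8.3 nM, FS-3 1 μM, fatty acid free BSA 30 μM in Tris pH 8 buffer (1 mM MgCl2, 1 mM CaCl2, 3 mM KCl, 140 mM NaCl), 37 °C. Fluorescence (ex 485/em 538) read every 2 min; percent activity vs vehicle after no-ATX subtraction at 1 h; mean ± SD of three wells.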

Row | SMILES | inhibition [%]
1 | O=C(N/N=C/c1ccc(O)c(S(=O)(=O)O)c1)C(=O)N/N=C/c1ccc(O)c(S(=O)(=O)O)c1 | 5
2 | O=C(N/N=C/c1ccccc1S(=O)(=O)O)C(=O)N/N=C/c1ccccc1S(=O)(=O)O | -2
3 | Nc1ccc2c(O)c(/N=N/c3ccc4c(O)cc(S(=O)(=O)O)cc4c3)c(S(=O)(=O)O)cc2c1 | 30
4 | CCOc1cc(-c2ccc(/N=N/c3c(S(=O)(=O)O)cc4ccc(N)cc4c3O)cc2)ccc1/N=N/c1c(S(=O)(=O)O)cc2ccc(N)cc2c1O | 39
5 | O=S(=O)(O)c1ccccc1/C=N/NC(=S)N/N=C/c1ccccc1S(=O)(=O)O | 1
6 | O=C(Nc1ccc2c(O)cc(S(=O)(=O)O)cc2c1)Nc1ccc2c(O)c(/N=N/c3ccc4cc(S(=O)(=O)O)ccc4c3)c(S(=O)(=O)O)cc2c1 | 36
7 | O=C(O)c1ccccc1-c1c2cc/c(=N\c3ccccc3)cc-2oc2cc(Nc3ccc(S(=O)(=O)O)cc3)ccc12 | 27
8 | Nc1c(S(=O)(=O)O)cc(Nc2cccc(S(=O)(=O)/C=C/S(=O)(=O)O)c2)c2c1C(=O)c1ccccc1C2=O | 43
9 | Cc1ccc(Nc2ccc(Nc3ccc(C)cc3S(=O)(=O)O)c3c2C(=O)c2ccccc2C3=O)c(S(=O)(=O)O)c1 | 8
10 | O=S(=O)(O)c1ccc(O)c(/N=N/C=N/Nc2cc(S(=O)(=O)O)ccc2O)c1 | -1
11 | O=C1c2ccc(S(=O)(=O)O)cc2C(=O)c2c(Nc3ccccc3)ccc(Nc3ccc(S(=O)(=O)O)cc3)c21 | 6
12 | O=C1Nc2ccc(S(=O)(=O)O)cc2/C1=N/Nc1ccccc1[N+](=O)[O-] | 8
13 | CCCCc1ccc(Nc2ccc(Nc3ccc(CCCC)cc3S(=O)(=O)O)c3c2C(=O)c2ccccc2C3=O)c(S(=O)(=O)O)c1 | 8
14 | Cc1ccc(Nc2cccc3c2C(=O)c2cccc(Nc4ccc(C)cc4S(=O)(=O)O)c2C3=O)c(S(=O)(=O)O)c1 | 6
15 | O=C(Nc1ccc2cc(S(=O)(=O)O)cc(S(=O)(=O)O)c2c1)Nc1ccc2cc(S(=O)(=O)O)cc(S(=O)(=O)O)c2c1 | 0
16 | Nc1cc(C(=O)Nc2ccc(S(=O)(=O)O)cc2)ccc1C(=O)Nc1ccc(S(=O)(=O)O)cc1 | -2
17 | Nc1cccc(/N=N/c2c(S(=O)(=O)O)cc3cc(NC(=O)Nc4ccc5c(O)c(/N=N/c6cccc(N)c6)c(S(=O)(=O)O)cc5c4)ccc3c2O)c1 | 32
18 | Nc1ccc(C(=O)Nc2cccc(C(=O)Nc3ccc4c(O)c(/N=N/c5ccc(/N=N/c6ccc(S(=O)(=O)O)cc6)cc5)c(S(=O)(=O)O)cc4c3)c2)cc1 | 39
19 | COc1ccc(/C=N/NC(=O)C(=O)N/N=C/c2ccc(OC)c(S(=O)(=O)O)c2)cc1S(=O)(=O)O | 0
20 | O=C(Nc1ccccc1)C(=N/Nc1cc(S(=O)(=O)O)ccc1O)/N=N/c1cc(S(=O)(=O)O)ccc1O | 0
21 | O=C(Nc1ccc2cc(S(=O)(=O)O)ccc2c1)c1ccc([N+](=O)[O-])cc1 | -1
22 | O=C(Nc1cccc(C(=O)Nc2ccc3cc(S(=O)(=O)O)cc(S(=O)(=O)O)c3c2)c1)Nc1cccc(C(=O)Nc2ccc3cc(S(=O)(=O)O)cc(S(=O)(=O)O)c3c2)c1 | 29

Row | SMILES | inhibition [%]
23 | CC(=O)Nc1cc(S(=O)(=O)O)cc2cc(S(=O)(=O)O)c(/N=N/c3ccc(C(=O)Nc4ccc(S(=O)(=O)O)cc4)cc3)c(O)c12 | 17
24 | CC(=O)Nc1ccc(/N=N/c2c(S(=O)(=O)O)cc3cc(NC(=O)Nc4ccc5c(O)c(/N=N/c6ccccc6)c(S(=O)(=O)O)cc5c4)ccc3c2O)cc1 | 17
25 | O=C1/C(=C2\Nc3ccc(S(=O)(=O)O)cc3C2=O)Nc2ccc(S(=O)(=O)O)cc21 | 12
26 | O=C(Nc1cc(O)ccc1Oc1cc(O)c(O)cc1S(=O)(=O)O)Nc1cc(O)ccc1Oc1cc(O)c(O)cc1S(=O)(=O)O | 0
27 | Cc1ccc(C(=O)Nc2ccc(S(=O)(=O)O)c3cc(S(=O)(=O)O)cc(S(=O)(=O)O)c23)cc1NC(=O)c1cccc(NC(=O)Nc2cccc(C(=O)Nc3cc(C(=O)Nc4ccc(S(=O)(=O)O)c5cc(S(=O)(=O)O)cc(S(=O)(=O)O)c45)ccc3C)c2)c1 | 27
28 | Nc1ccc(C(=O)Nc2ccc(C(=O)Nc3ccc4cc(S(=O)(=O)O)cc(S(=O)(=O)O)c4c3)cc2)cc1 | 5
29 | CC(=O)Nc1cc(S(=O)(=O)O)cc2cc(S(=O)(=O)O)c(/N=N/c3ccc(C(=O)Nc4ccc5cc(S(=O)(=O)O)ccc5c4)cc3)c(O)c12 | 29
30 | O=C(Nc1ccc2c(O)cc(S(=O)(=O)O)cc2c1)c1ccc([N+](=O)[O-])cc1 | 12
31 | O=C(N/N=C/c1ccc(O)c(S(=O)(=O)O)c1)N/N=C/c1ccc(O)c(S(=O)(=O)O)c1 | 6
32 | Cc1ccc(C(=O)Nc2ccc(S(=O)(=O)[O-])c3cc(S(=O)(=O)O)cc(S(=O)(=O)[O-])c23)cc1NC(=O)c1cccc(NC(=O)Nc2cccc(C(=O)Nc3cc(C(=O)Nc4ccc(S(=O)(=O)O)c5cc(S(=O)(=O)O)cc(S(=O)(=O)O)c45)ccc3C)c2)c1.Cc1ccc(C)c2c1c(NCCCCCCNc1cc(C)[n+](C)c3c(C)ccc(C)c13)cc(C)[n+]2C | 6
33 | Cc1[nH]n(-c2cc(S(=O)(=O)O)ccc2O)c(=O)c1/N=N/c1c(NC(=O)c2ccc(N)cc2)ccc2cc(S(=O)(=O)O)ccc12 | 49
34 | O=C(Nc1ccc2c(O)c(/N=N/c3ccccc3)c(S(=O)(=O)O)cc2c1)Nc1ccc2c(O)c(/N=N/c3ccccc3)c(S(=O)(=O)O)cc2c1 | 23
35 | Nc1ccc(C(=O)Nc2ccc(NC(=O)Nc3ccc(NC(=O)c4ccc(N)cc4)c(S(=O)(=O)O)c3)cc2S(=O)(=O)O)cc1 | 12
36 | O=C(Nc1ccc2c(O)cc(S(=O)(=O)O)cc2c1)Nc1ccc2c(O)cc(S(=O)(=O)O)cc2c1 | 11
37 | O=C(N/N=C/c1ccccc1S(=O)(=O)O)N/N=C/c1ccccc1S(=O)(=O)O | -5
38 | O=C(Nc1cccc(C(=O)Nc2ccc(S(=O)(=O)O)c3cc(S(=O)(=O)O)cc(S(=O)(=O)O)c23)c1)Nc1cccc(C(=O)Nc2cccc3c(S(=O)(=O)O)c(S(=O)(=O)O)cc(S(=O)(=O)O)c23)c1 | 27
39 | NC(Cc1ccc(O)cc1)C(=O)NCCS(=O)(=O)O (stereo not given) | 1
40 | Cc1cc(C)c(S(=O)(=O)O)c(C)c1Nc1ccc(Nc2c(C)cc(C)c(S(=O)(=O)O)c2C)c2c1C(=O)c1ccccc1C2=O | 13
41 | Nc1ccc2cc(S(=O)(=O)O)cc(O)c2c1/N=N/c1ccc(NC(=O)Nc2ccc(/N=N/c3c(N)ccc4cc(S(=O)(=O)O)cc(O)c34)c(S(=O)(=O)O)c2)cc1S(=O)(=O)O | 22
42 | Cc1ccc(Nc2cccc3c2C(=O)c2cccc(Nc4ccc(C)c(S(=O)(=O)O)c4)c2C3=O)cc1S(=O)(=O)O | 4
43 | Nc1ccc2c(O)c(/N=N/c3ccc(-c4ccc(/N=N/c5c(S(=O)(=O)O)cc6cc(S(=O)(=O)O)c(/N=N/c7cc(O)ccc7O)c(N)c6c5O)cc4)cc3)c(S(=O)(=O)O)cc2c1 | 1
44 | O=C(Nc1ccc(S(=O)(=O)c2ccc(NC(=O)Nc3ccc4cc(S(=O)(=O)O)ccc4c3)cc2)cc1)Nc1ccc2cc(S(=O)(=O)O)ccc2c1 | 43

Row | SMILES | inhibition [%]
45 | Nc1ccc(NC(=O)c2ccc(C(=O)Nc3ccc4c(O)cc(S(=O)(=O)O)cc4c3)cc2)cc1 | 20
46 | COc1cc(/N=N/c2ccc(/N=N/c3cc(S(=O)(=O)O)ccc3S(=O)(=O)O)c(C)c2)c(C)cc1/N=N/c1ccc(NC(=O)c2ccc(N)cc2)cc1C | 39
47 | COc1ccc(/C=N/NC(=N)C(=N)N/N=C/c2ccc(OC)c(S(=O)(=O)O)c2)cc1S(=O)(=O)O | 8
48 | COc1cc(S(=O)(=O)O)ccc1/N=N/C(=N\Nc1ccc(S(=O)(=O)O)cc1OC)C(N)=O | -1
49 | O=S(=O)(O)c1ccc(/N=N/Nc2ccc(S(=O)(=O)O)cc2)cc1 | 1
50 | Cc1cc(C(O)(c2ccc(Nc3ccccc3)cc2)c2ccc(Nc3ccc(S(=O)(=O)O)cc3)cc2)ccc1N (stereo not given) | 65
51 | Cc1cc(C)c(/N=N/c2cc(C)c(/N=N/c3c(S(=O)(=O)O)cc4cc(Nc5ccccc5)ccc4c3O)cc2C)c(S(=O)(=O)O)c1 | 27
52 | Nc1ccc(C(=O)Nc2ccc(C(=O)Nc3ccc(/C=C/c4ccc(NC(=O)c5ccc(N)cc5)cc4S(=O)(=O)O)c(S(=O)(=O)O)c3)cc2)cc1 | 0
53 | N=C(N/N=C/c1ccccc1S(=O)(=O)O)C(=N)N/N=C/c1ccccc1S(=O)(=O)O | 5
54 | COc1ccc(/C=N/NC(=O)N/N=C/c2ccc(OC)c(S(=O)(=O)O)c2)cc1S(=O)(=O)O | 2
55 | COc1cc(/N=N/c2cccc(S(=O)(=O)O)c2)ccc1NC(=O)Nc1ccc(/N=N/c2ccc(O)c(C(=O)O)c2)cc1 | 21
56 | Nc1cccc(/N=N/c2c(S(=O)(=O)O)cc3cc(Nc4ccc5c(O)c(/N=N/c6cccc(N)c6)c(S(=O)(=O)O)cc5c4)ccc3c2O)c1 | 33
57 | Nc1cc(N)c(/N=N/c2cccc3c(S(=O)(=O)O)cccc23)cc1/N=N/c1cc([N+](=O)[O-])ccc1O | 19
58 | O=C(O)c1cc(O)c(O)c(OC(=O)c2cc(O)c(O)c(O)c2CNc2ccc3cc(S(=O)(=O)O)cc(S(=O)(=O)O)c3c2)c1 | 2
59 | O=C(CC(C(=O)O)S(=O)(=O)O)Nc1ccc(S(=O)(=O)c2ccc(NC(=O)CC(C(=O)O)S(=O)(=O)O)cc2)cc1 (stereo not given) | 1
60 | COc1cc(/N=N/c2c(C)cc(C)cc2S(=O)(=O)O)c(C)cc1/N=N/c1c(S(=O)(=O)O)cc2cc(Nc3ccccc3)ccc2c1O | 2
61 | O=C(Nc1ccc2cc(S(=O)(=O)O)cc(O)c2c1)Nc1ccc2cc(S(=O)(=O)O)cc(O)c2c1 | -6
62 | O=C(Nc1ccc(S(=O)(=O)O)cc1)c1ccc(/N=N/c2cc(S(=O)(=O)O)c3ccccc3c2O)cc1 | 1
63 | COc1ccc(NS(=O)(=O)c2ccc(NC(CNC(C)S(=O)(=O)O)S(=O)(=O)O)cc2)cc1 (stereo not given) | 4
64 | Cc1cc(/N=N/c2ccc(/C=C/c3ccc(/N=N/c4cc(C)c(N)c(/N=N/c5ccc(S(=O)(=O)O)cc5)c4N)cc3S(=O)(=O)O)c(S(=O)(=O)O)c2)c(N)c(/N=N/c2ccc(S(=O)(=O)O)cc2)c1N | 35
65 | O=C(Nc1ccc(C(=O)Nc2ccc3c(O)cc(S(=O)(=O)O)cc3c2)cc1)c1ccccc1 | 21
